High-throughput results deposited in PubChem BioAssay by The Scripps Research Institute Molecular Screening Center.
Sampled rows, rich in hits. Any-hit rate of the full collection: about 1.8%.
M4 antag – human M4 muscarinic receptor antagonists, primary screen, CHO cells, Fluo-8 calcium fluorescence; Muscarinic acetylcholine receptor M4 (Homo sapiens), P08173; CHO-hM4 cells, ACh EC80; AID 624125, 2012; inhibition, % at 3 µM; 360,000 compounds, 0.73% hits;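 active means inhibition above its plate's cutoff, the mean inhibition of sample wells plus 3 SD, cut at about 27% in these data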
CHRM4 agonist – human M4 muscarinic receptor agonists, primary screen, CHO-K1 cells, Fluo-8 calcium fluorescence. Muscarinic acetylcholine receptor M4 (Homo sapiens), P08173. CHO-K1 hM4/Gqi5; vehicle 0%, full acetylcholine response 100%. activation, % at 3 µM. 360,000 compounds, 0.14% hits;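 active means activation above the run mean over all test wells plus 3 SD, cut at about 32% in these data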;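 further: peak over basal fluorescence ratio per well then scaled between controls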
M5 antag – human M5 muscarinic receptor antagonists, primary screen, CHO cells, Fluo-8 calcium fluorescence. 360,000 compounds, 0.59% hits. Muscarinic acetylcholine receptor M5 (Homo sapiens), P08912. CHO-hM5 cells, ACh EC80. inhibition, % at 3 µM. AID 624040, 2012;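 active means inhibition above a per-plate cutoff, the mean of that plate's test compounds plus 3 SD, cut at about 27% in these data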
Target sequence (P08912 whole entry, looked up): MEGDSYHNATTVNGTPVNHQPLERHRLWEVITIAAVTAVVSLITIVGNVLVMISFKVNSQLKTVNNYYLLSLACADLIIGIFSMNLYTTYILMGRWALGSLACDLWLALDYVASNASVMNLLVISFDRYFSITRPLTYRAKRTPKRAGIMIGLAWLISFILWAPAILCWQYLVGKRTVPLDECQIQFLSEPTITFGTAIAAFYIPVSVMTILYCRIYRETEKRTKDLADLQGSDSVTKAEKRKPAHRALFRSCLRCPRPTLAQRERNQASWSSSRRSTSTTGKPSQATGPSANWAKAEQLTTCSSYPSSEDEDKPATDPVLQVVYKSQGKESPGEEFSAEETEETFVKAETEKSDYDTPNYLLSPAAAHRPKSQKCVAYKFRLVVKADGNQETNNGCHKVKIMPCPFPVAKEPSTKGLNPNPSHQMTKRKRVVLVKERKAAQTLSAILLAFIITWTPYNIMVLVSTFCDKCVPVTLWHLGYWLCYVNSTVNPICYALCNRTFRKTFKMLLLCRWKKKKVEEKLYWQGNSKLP
CHRM5 agonist – human M5 muscarinic receptor agonists, primary screen, CHO-K1 cells, Fluo-8 calcium fluorescence; 360,000 compounds, 0.19% hits; AID 624037, 2012; Muscarinic acetylcholine receptor M5 (Homo sapiens), P08912; activation, % at 3 µM; CHO-K1 hM5 cells; 0% DMSO wells, 100% maximal acetylcholine response;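 active means activation above the run's mean over test compounds plus 3 SD, cut at about 23% in these data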;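 further: signal is peak over basal fluorescence ratio across the kinetic read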
M4 PAM – human M4 muscarinic receptor positive allosteric modulators, primary screen, CHO-K1 cells, Fluo-8 calcium fluorescence; Muscarinic acetylcholine receptor M4 (Homo sapiens), P08173; CHO-K1 hM4/Gqi5, ACh EC20; 0% = ACh EC20, 100% = maximal ACh; activation, % at 3 µM; 360,000 compounds, 0.4% hits;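 active means activation above its plate's cutoff, the mean activation of sample wells plus 3 SD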
M5 PAM – human M5 muscarinic receptor positive allosteric modulators, primary screen, CHO-K1 cells, Fluo-8 calcium fluorescence. CHO-K1 hM5, ACh EC20 PAM; 0% = ACh EC20, 100% = ACh EC100. activation, % at 3 µM. 360,000 compounds, 0.3% hits. AID 624038, 2012;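 active means activation above the run cutoff, the mean activation of all test compounds plus 3 SD, cut at about 18% in these data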
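System: CHO-K1 cell line with stable human muscarinic M5 receptor expression | Also added: EC20 acetylcholine as agonist stimulus | Compound: One concentration, 3 µM final (nominal) | Timing: Fluo-8 loading 80 min at 37 °C plus 30 min room temperature | Measured by: Fluo-8 calcium dye fluorescence, kinetic read | Read-out basis: % activation, ACh-normalized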
Hits are given with their value; 0 = inactive.

SMILES | M4 antag | CHRM4 agonist | M5 antag | CHRM5 agonist | M4 PAM | M5 PAM
CCOC(=O)c1ccc(S(=O)(=O)Nc2cc(S(=O)(=O)Nc3ccc(OC)cc3)ccc2O)cc1 | 0 | 0 | 0 | 0 | 0 | 18
CCOc1ccc(N/C(N)=N/c2nc(C)cc(C)n2)cc1 | 49.5 | 49.6 | 38.6 | 0 | 0 | 0
Fc1ccc(-n2c(CN3CCCCC3)n[nH]c2=S)cc1 | 0 | 0 | 0 | 0 | 0 | 20.6
CCCCc1ccc(S(=O)(=O)NC(=O)C2(C)CCN2C(=O)Cc2ccccc2)cc1 (configuration not stated) | 0 | 0 | 0 | 0 | 0 | 0
CCc1ccc(N2CC(O)(c3cccs3)[N+]3=C2SCCC3)cc1 (configuration not stated) | 0 | 0 | 33 | 0 | 0 | 0
CC(C)(C)NC(=O)Cn1nnc(-c2ccccc2NC(=O)c2cnccn2)n1 | 0 | 0 | 0 | 0 | 0 | 0
COc1ccc(C(=O)NNC(=O)CSc2nnnn2C)cc1 | 0 | 0 | 0 | 0 | 0 | 19.3
CCC(=O)N[C@H]1C=C[C@H](CC(=O)OC)O[C@@H]1CO | 0 | 0 | 0 | 0 | 0 | 0
COC(=O)c1cnc(Oc2c(Cl)cc(N)cc2Cl)cc1C(F)(F)F | 0 | 0 | 0 | 0 | 0 | 19
CC1(C(=O)NS(=O)(=O)c2ccc(C#N)cc2)CCN1C(=O)C1(c2ccccc2)CCCC1 (configuration not stated) | 0 | 0 | 0 | 0 | 18 | 0
Cc1ccc(NC(=O)CNc2ccc(Cl)c(Cl)c2)cc1S(=O)(=O)N(C)C | 33 | 0 | 0 | 0 | 0 | 0
O=C1CCCCC(=O)N(c2ccccc2)c2ccccc21 | 0 | 0 | 0 | 0 | 0 | 18
COc1ccc(N2CCN(C(=O)COC(=O)CNC(=O)c3ccc(C)cc3)CC2)cc1 | 0 | 0 | 0 | 0 | 0 | 0
O=C(Nc1ccc(Oc2ccsc2C(=O)O)cc1)c1ccccc1F | 0 | 0 | 0 | 0 | 0 | 0
NCC/C=C1/c2ccccc2CSc2ccccc21 | 0 | 0 | 34 | 0 | 0 | 0
CC(Cc1cccs1)NC(=O)Nc1ccc([N+](=O)[O-])cc1 (configuration not stated) | 0 | 0 | 30 | 0 | 0 | 0
N#Cc1cccnc1N1CCN(C(=O)c2ccco2)CC1 | 0 | 0 | 0 | 0 | 0 | 0
O=C(NCCCCCCNC(=O)c1ccccc1O)c1ccccc1O | 0 | 0 | 28 | 0 | 0 | 0
Cc1ccc2c(Cl)cc(Cl)c(OCC(=O)NCCc3ccccn3)c2n1 | 77 | 0 | 0 | 0 | 0 | 0
CC(O)(C#CCN1CCOCC1)c1ccccc1 (configuration not stated) | 0 | 0 | 0 | 0 | 0 | 0
Cc1cc(C)c2nc(NNC(=O)c3ccc(S(=O)(=O)N4CCc5ccccc5C4)cc3)sc2c1 | 0 | 0 | 0 | 59 | 0 | 0
COc1ccc(/C=C/C(=O)N(CCC(N)=O)c2ccccc2)cc1S(=O)(=O)N1CCOCC1 | 0 | 0 | 0 | 0 | 0 | 0
O=C(c1cccc(NS(=O)(=O)c2ccc(F)c(F)c2)c1)N1CCN(C(c2ccccc2)c2ccccc2)CC1 | 0 | 0 | 0 | 0 | 31 | 0
CCN(CC)CCOC(=O)c1ccc(Cl)cc1 | 0 | 0 | 0 | 0 | 0 | 0
CC1(C(=O)Nc2ccc3c(c2)OCO3)CCN1C(=O)Cc1ccc(-c2ccccc2)cc1 (configuration not stated) | 27 | 0 | 31 | 0 | 0 | 0
CS(=O)(=O)N(CC(=O)N1CCCC1)c1cccc(Cl)c1 | 0 | 0 | 0 | 0 | 0 | 28
COc1cc([N+](=O)[O-])cc(/C=C2/SC(=S)N(Cc3ccccc3)C2=O)c1O | 0 | 32 | 0 | 0 | 0 | 0
N#CCCN(CCN1CCCC1)S(=O)(=O)c1ccc(-c2ccc([N+](=O)[O-])cc2)cc1 | 0 | 0 | 0 | 0 | 0 | 0
O=C(NCC(c1ccco1)N1CCCC1)c1cc(S(=O)(=O)N2CCOCC2)ccc1Cl (configuration not stated) | 0 | 0 | 0 | 0 | 0 | 0
